The results in this text go back to ChEMBL document CHEMBL1135624, “Parallel synthesis of potent, pyrazole-based inhibitors of Helicobacter pylori dihydroorotate dehydrogenase” (J Med Chem, 2002).

As a reminder, the MIC is the lowest concentration found to suppress growth. A higher MIC goes with weaker potency. What is called Ki is the dissociation constant of the complex between target and ligand, obtained from inhibition or displacement. Read a high Ki as weaker binding.

≈ marks a conversion by molar mass, not a printed value.

Assay [1] relates to Helicobacter pylori. Nature of the assay: Minimum Inhibitory concentration against Helicobacter pylori. Format: functional. Summed up:
(§1)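 Whole-cell antimicrobial MIC against a reference American Type Culture Collection *H. pylori* strain, reported in μg/mL.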

Assay [2] concerns the target Dihydroorotate dehydrogenase (quinone), mitochondrial (Homo sapiens, UniProt Q02127). Nature of the assay: Inhibition of human dihydroorotate dehydrogenase (DHODase).
Assay [3] has as its system Helicobacter pylori. The assay is described as follows: Minimum inhibitory concentration measured against compound 13 resistant Helicobacter pylori isolate. Format: functional. The essentials:
(§2)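 Spontaneously resistant H. pylori mutants were isolated by plating cells on the selecting pyrazole, with the same method for each of the two selecting agents. Each resistant isolate was then tested for MIC against the pyrazole not used to select it, as a cross-resistance check.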

Assay [4] relates to Helicobacter pylori. Nature of the assay: Minimum inhibitory concentration measured against compound 1 resistant Helicobacter pylori isolate. The assay is classed as functional. Summed up: as §2
The nature of assay [5]: Minimum inhibitory concentration measured against wild type. The assay is classed as functional. The note with it: Helicobacter pylori. Summed up: as §1

Sequence of Dihydroorotate dehydrogenase (quinone), mitochondrial (Q02127 whole entry): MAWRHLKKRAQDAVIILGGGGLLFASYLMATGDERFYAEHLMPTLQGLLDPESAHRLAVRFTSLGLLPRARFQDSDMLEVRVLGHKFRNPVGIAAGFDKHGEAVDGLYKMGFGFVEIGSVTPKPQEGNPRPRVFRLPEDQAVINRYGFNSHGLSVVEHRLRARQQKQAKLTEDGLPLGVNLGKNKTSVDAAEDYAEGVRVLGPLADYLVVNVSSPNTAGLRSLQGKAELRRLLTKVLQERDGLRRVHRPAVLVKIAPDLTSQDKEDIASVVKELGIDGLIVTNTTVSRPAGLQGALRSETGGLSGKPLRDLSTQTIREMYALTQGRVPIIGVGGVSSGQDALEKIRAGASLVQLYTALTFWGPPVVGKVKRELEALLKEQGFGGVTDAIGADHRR

In assay [1], `CC(C)CNC(=O)c1cc(C(=O)NCc2ccccc2)nn1-c1ccc(Cl)cc1` came in with an MIC greater than 64 µg/mL. This molecule returned a Ki in assay [2] greater than 50 µM.

Molecule `COc1ccc(-n2nc(C(=O)Nc3ccc(C(=O)N4CCCC4)cc3)cc2C(=O)NCc2ccccc2)cc1` showed a minimal inhibitory concentration (MIC) in assay [1] greater than 32 µg/mL.

Turning to `O=C(NCc1cccnc1)c1cc(C(=O)Nc2ccc(N3CCCCC3)cc2)n(-c2ccc(Cl)cc2)n1`, in assay [1], inhibition of growth (MIC) required 2 µg/mL (≈ 3.88 µM). Besides, in assay [2], the Ki is greater than 50 µM.

`COc1ccc(-n2nc(C(=O)NCC(C)C)cc2C(=O)Nc2ccc(C(=O)N3CCCC3)cc2)cc1` had an MIC in assay [1] of 64 µg/mL (≈ 131 µM). The molecule also registered an inhibitory constant (Ki) in assay [2] greater than 50 µM.

Regarding `COc1ccc(-n2nc(C(=O)NCc3cccnc3)cc2C(=O)Nc2ccccc2)cc1`, the MIC in assay [1] turned out to be 0.5 µg/mL (≈ 1.17 µM); in assay [3], 24 µg/mL (≈ 56.1 µM); in assay [4] it was 32 µg/mL (≈ 74.9 µM); in assay [5] it was 0.5 µg/mL (≈ 1.17 µM). In assay [2], this molecule returned an inhibitory constant (Ki) greater than 50 µM.

`O=C(NCc1ccccc1)c1cc(C(=O)Nc2ccccc2)n(-c2ccc(Cl)cc2)n1` had a minimum inhibitory concentration (MIC) in assay [1] of 0.125 µg/mL (≈ 0.29 µM). Moreover, the inhibition constant (Ki) in assay [2] stood at 50 µM.

`Cc1ccc(CNC(=O)c2cc(C(=O)Nc3ccccc3)n(-c3ccc(Cl)cc3)n2)cc1`: the MIC in assay [1] came to 32 µg/mL (≈ 71.9 µM). This molecule also displayed a Ki in assay [2] greater than 50 µM.

In turn, `COc1ccc(-n2nc(C(=O)NC(c3ccccc3)c3ccccc3)cc2C(=O)NCc2ccccc2)cc1` displayed an MIC in assay [1] greater than 32 µg/mL. This molecule showed a Ki in assay [2] greater than 50 µM.

For `O=C(NCc1cccnc1)c1cc(C(=O)Nc2ccccc2)n(-c2ccc(Cl)cc2)n1`, the lowest concentration to inhibit growth in assay [1] (MIC) was 0.25 µg/mL (≈ 0.579 µM). For the same molecule, the inhibition constant (Ki) in assay [2] is greater than 50 µM.

In assay [1], `NC(=O)c1ccc(NC(=O)c2cc(C(=O)NCc3ccccc3)nn2-c2ccc(Cl)cc2)cc1` registered an MIC of 8 µg/mL (≈ 16.9 µM). Besides, in assay [2], the Ki is greater than 50 µM.

Turning to `COc1ccc(-n2nc(C(=O)NCc3ccccc3)cc2C(=O)Nc2ccc(C(=O)N3CCCC3)cc2)cc1`, the minimal inhibitory concentration (MIC) in assay [1] was 3 µg/mL (≈ 5.73 µM); in assay [3] it was greater than 64 µg/mL; in assay [4], greater than 64 µg/mL; in assay [5] it was 3 µg/mL (≈ 5.73 µM). In assay [2], this molecule had a Ki greater than 50 µM.

`COc1ccc(-n2nc(C(=O)NCC3CCCO3)cc2C(=O)Nc2ccc(C(=O)N3CCCC3)cc2)cc1` (centres undefined) had an MIC in assay [1] greater than 32 µg/mL. In addition, in assay [2], the Ki was greater than 50 µM.
